Laboratory results reported in ChEMBL document CHEMBL3102757, “Synthesis and evaluation of the antiparasitic activity of bis-(arylmethylidene) cycloalkanones” (Eur J Med Chem, 2014).
Activity calls are given as the source filed them. The calls are words filed in the database; no cut-off is given here.

Key:
[1] = target: Cruzipain (Trypanosoma cruzi) (UniProt P25779); assay: Inhibition of Trypanosoma cruzi recombinant cruzaine using Z-FR-AMC as substrate at 100 uM preincubated for 10 mins measured for 5 mins by spectrophotometric analysis in presence of triton relative to DMSO-treated control
In short: (§1)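 Fluorescence at ex 340/em 440 nm followed 5 min. Compounds screened at 100 µM. The main screen used 0.01% Triton without pre-incubation. Checks used 0.1% or no Triton and a 10-min pre-incubation. Triplicates, activity versus DMSO control.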

[2] = target: Cruzipain (Trypanosoma cruzi) (UniProt P25779); assay: Inhibition of Trypanosoma cruzi recombinant cruzaine using Z-FR-AMC as substrate at 100 uM preincubated for 10 mins measured for 5 mins by spectrophotometric analysis relative to DMSO-treated control; in short: as §1
[3] = target: T1, Glutathione reductase, mitochondrial (Homo sapiens, UniProt P00390); assay: Inhibition of human recombinant glutathione reductase using glutathione as substrate preincubated for 30 mins by colorimetric assay
T1 sequence (P00390 whole entry): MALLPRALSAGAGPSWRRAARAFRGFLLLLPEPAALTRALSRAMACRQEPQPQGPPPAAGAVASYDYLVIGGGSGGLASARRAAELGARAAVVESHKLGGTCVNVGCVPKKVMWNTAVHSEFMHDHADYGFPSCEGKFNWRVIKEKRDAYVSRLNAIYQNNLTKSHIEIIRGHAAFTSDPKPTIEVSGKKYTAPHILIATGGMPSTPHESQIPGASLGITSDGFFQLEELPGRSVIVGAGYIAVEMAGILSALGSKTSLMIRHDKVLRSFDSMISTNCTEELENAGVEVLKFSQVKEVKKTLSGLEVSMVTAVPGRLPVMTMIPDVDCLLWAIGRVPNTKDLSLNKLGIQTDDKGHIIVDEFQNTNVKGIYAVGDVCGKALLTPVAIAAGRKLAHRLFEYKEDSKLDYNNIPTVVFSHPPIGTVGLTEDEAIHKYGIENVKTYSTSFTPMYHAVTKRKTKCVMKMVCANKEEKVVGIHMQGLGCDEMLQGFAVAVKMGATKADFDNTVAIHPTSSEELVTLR
In short: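 Recombinant human glutathione reductase (10 mU) in 100 mM potassium phosphate pH 7.0, 1 mM EDTA, 400 µM NADPH. Pre-incubated with compound 30 min at 27 °C. Started with oxidized glutathione (10 µL of 1 mM stock). […] Carmustine positive control.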

[4] = target: Trypanothione reductase (Trypanosoma cruzi, UniProt P28593); assay: Inhibition of Trypanosoma cruzi trypanothione reductase expressed in Escherichia coli BL21(DE3) assessed as reduction of oxidized trypanothione preincubated for 30 mins measured for 30 mins by spectrophotometric analysis
[5] = Selectivity index, ratio of CC50 for mouse peritoneal macrophages to IC50 for Leishmania amazonensis IFLA/BR/1967/PH-8 promastigotes; type: functional
In short: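 Ratio of peritoneal macrophage CC50 (MTT, 24 h) to promastigote IC50 (MTT, 48 h).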

[6] = Cytotoxicity against mouse peritoneal macrophages after 24 hrs by MTT assay; type: cell-based, Peritoneal macrophage cell
In short: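 Murine peritoneal macrophages (5×10^5) cultured 24 h with a range of compound concentrations. Viability read by MTT, given as % lysis relative to cultures treated with amphotericin B (1 µg/mL).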

[7] = system: Trypanosoma cruzi; assay: Trypanocidal activity against Trypanosoma cruzi Tulahuen amastigotes infected in mouse L929 cells assessed as parasite growth inhibition after 7 days by beta-galactosidase assay; type: functional, organism-based; details: L929, 168 h
In short: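 L-929 fibroblasts (4.0×10^3/well) infected with β-galactosidase-expressing Tulahuen trypomastigotes (4.0×10^4/well) for 2 h, then washed. Compounds added at 48 h, in tetraplicate, RPMI without phenol red plus 10% FBS. After 7 days, chlorophenol red β-D-galactopyranoside (100 µM) and 0.1% Nonidet P-40 added overnight at 37 °C. Read at 570 nm as % growth inhibition. Benznidazole control.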

[8] = system: Leishmania amazonensis; assay: Antileishmanial activity against Leishmania amazonensis IFLA/BR/1967/PH-8 promastigotes assessed as parasite growth inhibition after 48 hrs by MTT assay; details: IFLA/BR/1967/PH-8, 48 h
[9] = Selectivity index, ratio of CC50 for mouse L929 cells to IC50 for Trypanosoma cruzi Tulahuen amastigotes; type: functional
In short: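 Ratio of L-929 CC50 (alamarBlue, 96 h) to amastigote IC50 from the β-galactosidase infection assay.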

[10] = Cytotoxicity against mouse L929 cells after 96 hrs by Alamar blue assay; type: cell-based
In short: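 L-929 fibroblasts seeded at 4.0×10^3 per well, same culture timing as the infection assay, exposed to rising concentrations for 96 h in tetraplicate. alamarBlue added, absorbance at 570 and 600 nm after 4–6 h. Viability as % reduction versus untreated cells. CC50 by linear interpolation.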

Chain of Trypanothione reductase (P28593 whole entry): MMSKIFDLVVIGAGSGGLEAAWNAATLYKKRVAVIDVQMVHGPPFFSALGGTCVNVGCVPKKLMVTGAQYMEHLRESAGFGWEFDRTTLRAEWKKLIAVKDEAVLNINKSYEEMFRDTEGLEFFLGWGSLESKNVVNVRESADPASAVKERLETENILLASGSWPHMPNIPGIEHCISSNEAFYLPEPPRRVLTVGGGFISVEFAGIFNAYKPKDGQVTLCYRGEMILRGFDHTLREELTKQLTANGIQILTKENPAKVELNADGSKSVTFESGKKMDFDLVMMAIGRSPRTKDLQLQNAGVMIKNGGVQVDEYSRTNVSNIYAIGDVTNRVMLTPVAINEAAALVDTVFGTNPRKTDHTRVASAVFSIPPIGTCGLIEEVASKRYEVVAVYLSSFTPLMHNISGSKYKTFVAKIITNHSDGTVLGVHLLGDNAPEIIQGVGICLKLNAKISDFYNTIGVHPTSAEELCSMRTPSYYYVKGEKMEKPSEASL
Chain of Cruzipain (Trypanosoma cruzi) (P25779 123-467 limits assumed): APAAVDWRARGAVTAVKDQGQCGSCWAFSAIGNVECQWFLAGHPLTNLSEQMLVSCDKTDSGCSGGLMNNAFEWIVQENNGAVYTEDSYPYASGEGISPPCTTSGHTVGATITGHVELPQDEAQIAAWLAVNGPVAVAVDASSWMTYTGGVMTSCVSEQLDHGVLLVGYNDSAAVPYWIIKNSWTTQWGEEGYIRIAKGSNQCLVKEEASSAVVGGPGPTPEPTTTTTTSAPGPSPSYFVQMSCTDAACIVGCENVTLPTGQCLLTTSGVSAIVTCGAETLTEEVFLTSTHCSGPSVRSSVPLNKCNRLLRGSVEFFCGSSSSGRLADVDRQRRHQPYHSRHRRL

Compound	inhibition [1]	inhibition [2]	IC50 [3]	IC50 [4]	Ratio CC50/IC50 [5]	CC50 at 24 h [6]	IC50 [7]	IC50 [8]	Ratio CC50/IC50 [9]	CC50 at 96 h [10]
O=C(Cn1ccnc1[N+](=O)[O-])NCc1ccccc1 [BENZNIDAZOLE]									>262	> 1000 µM
O=C1/C(=C/c2ccc(Cn3cc(-c4ccccc4)nn3)cc2)CC/C1=C\c1ccc(Cn2cc(-c3ccccc3)nn2)cc1			> 100 µM	> 100 µM			> 250 µM			
O=C1/C(=C/c2ccc(Cn3cc(CCO)nn3)cc2)CC/C1=C\c1ccc(Cn2cc(CCO)nn2)cc1	inactive	16%	> 100 µM	> 100 µM	1.2	60.4 µM	> 250 µM	50.9 µM		
C[C@@H]1[C@H](O)[C@@H](C)/C=C/C=C/C=C/C=C/C=C/C=C/C=C/[C@H](O[C@@H]2O[C@H](C)[C@@H](O)[C@H](N)[C@@H]2O)C[C@@H]2O[C@](O)(C[C@@H](O)C[C@@H](O)[C@H](O)CC[C@@H](O)C[C@@H](O)CC(=O)O[C@H]1C)C[C@H](O)[C@H]2C(=O)O [AMPHOTERICIN B]					8.8	0.7 µM		0.08 µM		
O=C1/C(=C/c2ccccc2)CC/C1=C\c1ccccc1			> 100 µM	> 100 µM	1.6	76.2 µM	73 µM	46.6 µM	5.1	375 µM
O=C1/C(=C/c2ccc[nH]2)CC/C1=C\c1ccc[nH]1			> 100 µM	> 100 µM	3.8	55.8 µM	> 250 µM	14.7 µM		
CN(C)c1ccc(/C=C2\CC/C(=C\c3ccc(N(C)C)cc3)C2=O)cc1			> 100 µM	> 100 µM	0.4	17.6 µM	> 250 µM	44.1 µM		
[N-]=[N+]=NCc1ccc(/C=C2\CC/C(=C\c3ccc(CN=[N+]=[N-])cc3)C2=O)cc1			228 µM	> 100 µM			> 250 µM			
O=NN(CCCl)C(=O)NCCCl [CARMUSTINE]			8.1 µM							
O=C1/C(=C/c2ccc([N+](=O)[O-])cc2)CC/C1=C\c1ccc([N+](=O)[O-])cc1	inactive	35%	> 100 µM	> 100 µM			> 250 µM			

Second part, led by results:

inhibition [1]	inhibition [2]	IC50 [3]	IC50 [4]	Compound	Ratio CC50/IC50 [5]	CC50 at 24 h [6]	IC50 [7]	IC50 [8]	Ratio CC50/IC50 [9]	CC50 at 96 h [10]
inactive	42%	> 100 µM	> 100 µM	O=C1/C(=C/c2ccnc3ccccc23)CCC/C1=C\c1ccnc2ccccc12	1	0.6 µM	> 250 µM	0.6 µM		
		> 100 µM	> 100 µM	O=C1/C(=C/c2ccnc3ccccc23)CC/C1=C\c1ccnc2ccccc12	0.8	3.7 µM	7 µM	4.9 µM	3.6	25.3 µM
inactive	31%	> 100 µM	45.8 µM	O=C1/C(=C/c2ccccc2)CCC/C1=C\c1ccccc1 [2,6-DIBENZYLIDENECYCLOHEXANONE]	6	50.6 µM	> 250 µM	8.4 µM		
inactive	66%	> 100 µM	14.7 µM	O=C1/C(=C/c2ccncc2)CCC/C1=C\c1ccncc1	19.9	23.9 µM	> 250 µM	1.2 µM		
		> 100 µM	> 100 µM	O=C1/C(=C/c2cccc3cnccc23)CC/C1=C\c1cccc2cnccc12	23.8	21.4 µM	31.3 µM	0.9 µM	16	500 µM
inactive	32%	> 100 µM	> 100 µM	Cc1ccc(/C=C2\CCC/C(=C\c3ccc(C)cc3)C2=O)cc1	0.2	19.7 µM	230 µM	110 µM	1.1	250 µM
		> 100 µM	> 100 µM	Cc1ccc(/C=C2\CC/C(=C\c3ccc(C)cc3)C2=O)cc1	0.7	39.4 µM	> 250 µM	52.6 µM		
		> 100 µM	> 100 µM	O=C1/C(=C/c2ccc[nH]2)CCC/C1=C\c1ccc[nH]1	15.7	83.2 µM	249 µM	5.3 µM	1.5	375 µM
inactive	19%	> 100 µM	> 100 µM	O=C1/C(=C/c2cccc3cnccc23)CCC/C1=C\c1cccc2cnccc12	9.3	78.1 µM	68.7 µM	8.4 µM	2.7	188 µM
		> 100 µM	> 100 µM	CN(C)c1ccc(/C=C2\CCC/C(=C\c3ccc(N(C)C)cc3)C2=O)cc1	1.1	20.8 µM	> 250 µM	18.6 µM		
inactive	23%	> 100 µM	> 100 µM	O=C1/C(=C/c2ccncc2)CC/C1=C\c1ccncc1			> 250 µM			
